By IC50 is commonly meant the midpoint of a concentration-inhibition curve. High values mean lower potency, low ones higher potency. What is called ED50 is the midpoint of the dose-response relation. A higher ED50 goes with weaker potency.

A short description of assay [1]: Resistance factor by IC50(K1)/IC50(HB3). The class given is functional. In short, it runs like this: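 P. falciparum K1 (uncloned, CQ-resistant) and HB3 (sensitive), both from Thailand, were cultured in human erythrocytes in RPMI 1640/HEPES/NaHCO3 with 10% human serum under 3% O2/4% CO2. Assays ran 48 h at 2% parasitemia and 0.5% hematocrit, in triplicate, from DMSO stocks diluted in medium. [3H]hypoxanthine was added at 24 h. IC50 came from probit of the log dose-response curve. The factor is K1 IC50 divided by HB3 IC50.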

Assay [2] deals with Plasmodium falciparum. Put plainly: In vitro inhibitory activity against chloroquine-resistant Plasmodium falciparum K1. The class given is functional, organism-based. In short, it runs like this: (§1)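 Parasites kept in continuous culture in human erythrocytes in RPMI 1640 with 25 mM HEPES, 32 mM NaHCO3 and 10% human serum, gassed 3% O2/4% CO2/93% N2. 48-h assay at 2% parasitemia, 0.5% hematocrit, triplicate. Drugs from DMSO stocks diluted in medium. [3H]hypoxanthine added at 24 h, harvested at 48 h and counted. IC50 by probit interpolation of log dose–response.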

Assay [3] relates to Plasmodium berghei (NS strain). As to the kind of experiment: In vivo inhibition of Plasmodium berghei infected male Swiss albino mice (Mus musculus) by intraperitoneal dose. To be noted: ip.
The test system of assay [4] is Plasmodium berghei (NS strain). Put plainly: In vivo inhibition of Plasmodium berghei infected male Swiss albino mice (Mus musculus) by oral dose.
The test system of assay [5] is Plasmodium falciparum. Put plainly: In vitro inhibitory activity against chloroquine-sensitive Plasmodium falciparum HB3. Format: functional, organism-based. In short, it runs like this: as §1

Take `CCN(CC)CCCC(C)Nc1ccnc2cc(Cl)ccc12` (centres undefined): the Resistance factor in assay [1] was 9.57.
For the molecule `CCN(CC)Cc1cc(Nc2ccnc3cc(Cl)ccc23)ccc1O.Cl`, the IC50 was 13.2 nM in the assay on Plasmodium falciparum [2] and 2.47 nM in the assay with Plasmodium falciparum [5]. Moreover, the 50% effective dose (ED50) in assay [3] is 3.3 mg/kg; in assay [4], 1.92 mg/kg. The same molecule returned a Resistance factor in assay [1] of 5.35.
As for `CC(C)(C)NCc1cc(Nc2ccnc3cc(Cl)ccc23)cc(C2CCCCC2)c1O`, the results for the IC50 in the assay on Plasmodium falciparum [2] and with Plasmodium falciparum [5] were 14.5 nM and 6.8 nM, respectively. The molecule further yielded a Resistance factor in assay [1] of 2.13.
The like results for `CC(C)(C)NCc1cc(Nc2ccnc3cc(Cl)ccc23)ccc1O` [N-TERT-BUTYL-AMODIAQUINE] were, in that order, 3.43 nM, 1.47 nM and 2.33.
With `CCc1cc(Nc2ccnc3cc(Cl)ccc23)cc(CNC(C)(C)C)c1O`, the figures for the concentration for half-maximal inhibition (IC50) in the assay on Plasmodium falciparum [2] and with Plasmodium falciparum [5] were 7.9 nM and 2.97 nM, respectively. This molecule also came in with a Resistance factor in assay [1] of 2.65.
The like results for `CC(C)(C)NCc1cc(Nc2ccnc3cc(Cl)ccc23)cc(C(C)(C)C)c1O` were, in that order, 21.2 nM, 8.35 nM and 2.54.
Consider `CC(C)c1cc(Nc2ccnc3cc(Cl)ccc23)cc(CNC(C)(C)C)c1O`, for which the concentration for half-maximal inhibition (IC50) in the assay with Plasmodium falciparum [2] amounted to 1.87 nM; in the assay with Plasmodium falciparum [5], 1.24 nM. Besides, the 50% effective dose (ED50) in assay [3] is 0.78 mg/kg; in assay [4] it was 0.38 mg/kg. The molecule further registered a Resistance factor in assay [1] of 1.5.
`CCC(C)c1cc(Nc2ccnc3cc(Cl)ccc23)cc(CNC(C)(C)C)c1O` (centres undefined): the half-inhibitory concentration (IC50) with Plasmodium falciparum [2] was determined as 5.77 nM; with Plasmodium falciparum [5], 1.97 nM. This molecule yielded a Resistance factor in assay [1] of 2.92.
Take `Cc1cc(Nc2ccnc3cc(Cl)ccc23)cc(CNC(C)(C)C)c1O`: the IC50 in the assay with Plasmodium falciparum [2] is 11.2 nM; with Plasmodium falciparum [5], 2.99 nM. Also, the Resistance factor in assay [1] was 3.76.
In the case of `CCCc1cc(Nc2ccnc3cc(Cl)ccc23)cc(CNC(C)(C)C)c1O`, the IC50 with Plasmodium falciparum [2] was 1.83 nM; in the assay on Plasmodium falciparum [5], 0.98 nM. For the same molecule, the ED50 in assay [3] worked out at 0.8 mg/kg; in assay [4], 0.56 mg/kg. For the same molecule, the Resistance factor in assay [1] amounted to 1.86.

These data come from ChEMBL document CHEMBL1132310, “New 4-aminoquinoline Mannich base antimalarials. 1. Effect of an alkyl substituent in the 5'-position of the 4'-hydroxyanilino side chain” (J Med Chem, 1999).
